ChEMBL document CHEMBL1142301, “2'-deoxy cyclic adenosine 5'-diphosphate ribose derivatives: importance of the 2'-hydroxyl motif for the antagonistic activity of 8-substituted cADPR derivatives” (J Med Chem, 2008)
Activity calls are given as the source filed them. No cut-off for these calls is given here.

Experiments:
[1] = tested on: Jurkat; assay: Antagonist activity at human cADPR receptor in Jurkat T cells assessed as inhibition of inositol-1,4,5-triphosphate-induced calcium release; type: functional, cell-based
In short: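 Permeabilized, store-reloaded Jurkat T cells in pH 7.2 intracellular buffer with fura2 free acid (ex 340/380 nm, em 495 nm). Analogues were tested at 100 µM against Ca2+ release triggered by 4 µM InsP3.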

[2] = tested on: Jurkat; assay: Agonist activity at human cADPR receptor in Jurkat T cells assessed as stimulation of calcium release at 100 uM; type: functional, cell-based
In short: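 Saponin-permeabilized Jurkat T cells in intracellular buffer (20 mM HEPES, 110 mM KCl, 2 mM MgCl2, 5 mM KH2PO4, 10 mM NaCl, pH 7.2) with no extracellular Ca2+. Cells were kept on ice 2 h to reseal stores, then reloaded with ATP plus creatine phosphate/creatine kinase. Compound was added once stores were refilled. Ca2+ read by fura2 free acid (ex 340/380, em 495 nm), calibrated with CaCl2 and EGTA/Tris.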

[3] = (§1) Antagonist activity at human cADPR receptor in Jurkat T cells assessed as inhibition of cyclic ADP-ribose-induced calcium release; type: functional, cell-based
In short: (§2)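 Jurkat T cells were saponin-permeabilized, resealed 2 h on ice and reloaded with Ca2+ via ATP and a creatine phosphate/creatine kinase regenerating system, in pH 7.2 KCl/HEPES intracellular buffer. Analogue inhibition of Ca2+ release evoked by 30 µM cADPR was followed by fura2 ratio (340/380 nm ex, 495 nm em), calibrated per run. IC50 values were taken from concentration–response curves.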

[4] = tested on: Lytechinus pictus; assay: (§3) Agonist activity at human cADPR receptor in sea urchin egg homogenates assessed as stimulation of calcium release; type: functional, tissue-based
In short: (§4)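 Lytechinus pictus eggs were spawned by intracoelomic 0.5 M KCl, dejellied and washed. Eggs were homogenized in 250 mM K gluconate, 250 mM N-methylglucamine, 20 mM HEPES, 1 mM MgCl2, pH 7.2, with 1 mM ATP, creatine kinase, phosphocreatine and protease inhibitors. Ca2+ read with 3 µM fluo-3 at 17 °C (ex 506, em 526 nm) in stirred homogenate. EC50/IC50 values come from concentration–response curves.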

[5] = tested on: Lytechinus pictus; assay: Agonist activity at human cADPR receptor in intact sea urchin egg assessed as stimulation of calcium release; type: functional
In short: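 Intact Lytechinus pictus eggs were microinjected with rhod dextran (~10 µM intracellular), then exposed to 100 or 400 µM analogue in the bath. Ca2+ was imaged by confocal microscopy (ex 543 nm, em >560 nm).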

[6] = tested on: Jurkat; assay: as §1; type: functional, cell-based; in short: as §2
[7] = as §3; type: functional, tissue-based, Lytechinus pictus; in short: as §4
[8] = Antagonist activity at cADPR receptor in sea urchin egg homogenates assessed as inhibition of calcium release; type: functional, tissue-based, Lytechinus pictus; in short: as §4
[9] = tested on: Jurkat; assay: Agonist activity at human cADPR receptor in Jurkat T cells assessed as stimulation of calcium release at 100 uM

IC50 [3]	SMILES	Activity [1]	Activity [2]	further results
–	Nc1c2ncn3c2nc[n+]1[C@@H]1O[C@H](COP(=O)([O-])OP(=O)(O)OC[C@H]2O[C@@H]3[C@H](O)[C@@H]2O)[C@@H](O)[C@H]1O	inactive	Active	–
8 µM	COc1nc2c(N)[n+]3cnc2n1[C@H]1C[C@H](O)[C@@H](COP(=O)(O)OP(=O)([O-])OC[C@H]2O[C@@H]3[C@H](O)[C@@H]2O)O1	inactive	Active	–
–	Nc1c2nc(Br)n3c2nc[n+]1[C@@H]1O[C@H](COP(=O)([O-])OP(=O)(O)OC[C@H]2O[C@@H]3C[C@@H]2O)[C@@H](O)[C@H]1O	–	Active	Activity [4]: Active; Activity [5]: Active
–	Nc1c2ccn3c2nc[n+]1[C@@H]1O[C@H](COP(=O)([O-])OP(=O)(O)OC[C@H]2O[C@@H]3C[C@@H]2O)[C@@H](O)[C@H]1O	–	Active	Activity [6]: inactive
0.2 µM	Nc1nc2c(N)[n+]3cnc2n1[C@@H]1O[C@H](COP(=O)(O)OP(=O)([O-])OC[C@H]2O[C@@H]3[C@H](O)[C@@H]2O)[C@@H](O)[C@H]1O	inactive	Active	EC50 [7]: 89 µM; IC50 [8]: 0.105 µM; Activity [9]: Active
–	Nc1c2nc(-c3ccccc3)n3c2nc[n+]1[C@@H]1O[C@H](COP(=O)([O-])OP(=O)(O)OC[C@H]2O[C@@H]3C[C@@H]2O)[C@@H](O)[C@H]1O	–	Active	–
–	Nc1c2nc(-c3ccccc3)n3c2nc[n+]1[C@@H]1O[C@H](COP(=O)([O-])OP(=O)(O)OC[C@H]2O[C@@H]3[C@H](O)[C@@H]2O)[C@@H](O)[C@H]1O	–	Active	–
6 µM	Nc1nc2c(N)[n+]3cnc2n1[C@H]1C[C@H](O)[C@@H](COP(=O)(O)OP(=O)([O-])OC[C@H]2O[C@@H]3[C@H](O)[C@@H]2O)O1	inactive	Active	EC50 [7]: > 89 µM; IC50 [8]: 0.22 µM
10 µM	Nc1c2nc(Br)n3c2nc[n+]1[C@@H]1O[C@H](COP(=O)([O-])OP(=O)(O)OC[C@H]2O[C@@H]3[C@H](O)[C@@H]2O)[C@@H](O)[C@H]1O	inactive	Active	–
